Experimental data from ChEMBL document CHEMBL1949504, “Synthesis and anti-leishmanial activity of 5-(5-nitrofuran-2-yl)-1,3,4-thiadiazol-2-amines containing N-[(1-benzyl-1H-1,2,3-triazol-4-yl)methyl] moieties” (Eur J Med Chem, 2012).
The source made the active and inactive calls. The rule behind the calls is not given here.

Columns and labels:
Assay type in all cases: functional, organism-based
Leishmania major [1] = test: Antileishmanial activity against promastigotes of Leishmania major […] by MTT assay
How it was run: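 Promastigotes of L. major vaccine strain MRHO/IR/75/ER were used. Two or more independent experiments were run in triplicate. IC50 was obtained by linear regression and reported as the mean. Meglumine antimonate served as the standard drug.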

Leishmania major [2] = test: Antiamastigote activity against Leishmania major MHOM/1L/80/ER amastigotes infected in mouse primary peritoneal macrophages assessed as decrease in number of intracellular amastigotes per macrophage after 24 hrs using Giemsa staining
How it was run: (§1)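 Mouse peritoneal macrophages on glass coverslips at 1 × 10^6/well were infected for 2 h with stationary-phase promastigotes in RPMI (2 × 10^6/well, 3 parasites per macrophage). Extracellular parasites were washed off, then compound-containing medium was added for 24 h. Cells were methanol-fixed and Giemsa-stained, with 100 cells counted per well. Two experiment sets were run.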

Leishmania major [3] = test: Antiamastigote activity against Leishmania major MHOM/1L/80/ER amastigotes infected in mouse primary peritoneal macrophages assessed as percentage of macrophage infectivity after 24 hrs using Giemsa staining; how it was run: as §1
Leishmania major [4] = test: Antiamastigote activity against Leishmania major MHOM/1L/80/ER amastigotes infected in mouse primary peritoneal macrophages assessed as infectivity index after 24 hrs using Giemsa staining
How it was run: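 Macrophage infection and treatment were as for the amastigote counts: 1 × 10^6 peritoneal macrophages/well, infected 2 h at 3 promastigotes per cell, washed, then drug exposure for 24 h. Giemsa staining after methanol fixation, 100 cells examined per well. Infectivity index = % macrophages with at least one intracellular parasite × mean parasites per infected macrophage. Two experiment sets.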

Molecule | IC50 (Leishmania major [1]; Leishmania major) [µM] | Activity (Leishmania major [2]) | Activity (Leishmania major [3]) | Activity (Leishmania major [4]) | IC50 (Leishmania major [1]) [µM]
O=[N+]([O-])c1ccc(Cn2cc(CNc3nnc(-c4ccc([N+](=O)[O-])o4)s3)nn2)cc1 | 32.7 |  |  |  | 
Cc1ccc(Cn2cc(CNc3nnc(-c4ccc([N+](=O)[O-])o4)s3)nn2)cc1 | 12.2 | Active | Active | Active | 
O=[N+]([O-])c1ccc(-c2nnc(NCc3cn(Cc4ccc(F)cc4)nn3)s2)o1 | 21.4 | Active | Active | Active | 
O=[N+]([O-])c1ccc(-c2nnc(NCc3cn(Cc4ccccc4)nn3)s2)o1 | 19.6 | Active | Active | Active | 
O=[N+]([O-])c1ccc(-c2nnc(NCc3cn(Cc4ccc(Cl)cc4Cl)nn3)s2)o1 | 19.9 | Active | Active | Active | 
O=[N+]([O-])c1ccc(-c2nnc(NCc3cn(Cc4ccc(Cl)c(Cl)c4)nn3)s2)o1 | 132 |  |  |  | 
Cc1ccccc1Cn1cc(CNc2nnc(-c3ccc([N+](=O)[O-])o3)s2)nn1 | 25.2 |  |  |  | 
MEGLUMINE ANTIMONATE |  |  |  |  | 68300
O=[N+]([O-])c1ccc(-c2nnc(NCc3cn(Cc4ccccc4Cl)nn3)s2)o1 | 18.9 | Active | Active | Active | 
O=[N+]([O-])c1ccc(-c2nnc(NCc3cn(Cc4ccccc4F)nn3)s2)o1 | 19 | Active | Active | Active | 
O=[N+]([O-])c1ccc(-c2nnc(NCc3cn(Cc4ccc(Cl)cc4)nn3)s2)o1 | 88.8 |  |  |  | 
O=[N+]([O-])c1ccc(-c2nnc(NCc3cn(Cc4cccc(Cl)c4)nn3)s2)o1 | 108 |  |  |  | 
O=[N+]([O-])c1ccc(-c2nnc(NCc3cn(Cc4c(F)cccc4Cl)nn3)s2)o1 | 17.4 | Active | Active | Active | 
Cc1cccc(Cn2cc(CNc3nnc(-c4ccc([N+](=O)[O-])o4)s3)nn2)c1 | 21.9 | Active | Active | Active | 
O=[N+]([O-])c1ccc(-c2nnc(NCc3cn(Cc4cccc(Cl)c4Cl)nn3)s2)o1 | 104 |  |  |  | 
